Data reported in ChEMBL document CHEMBL1122629, “Potent and selective antagonists of the antidiuretic responses to arginine-vasopressin based on modifications of [1-(beta-mercapto-beta,beta-pentamethylenepropionic acid),2-D-isoleucine,4- valine]arginine-vasopressin at position 4” (J Med Chem, 1984).
*1 amine or outer side, *2 acyl side, *3 side chain or, on linkers, in order; H or OH if unused. Where a SMILES comes first, the peptide text is derived from it. Bridges are numbered along the chain shown (N, C = ends). [ ]: non-standard residue; d: D form. X1 = O=C(CC1(S[*:2])CCCCC1)[*:1]; Orn = NCCC[C@H](N)C(=O)O

How the values were obtained:
Rattus norvegicus [1] = organism: Rattus norvegicus; assay: Antidiuretic activity in rats and pA2 value is negative logarithm of effective dose (ED); assay type: functional, organism-based; details: Urine, read-out: pA2 (converted)
How it was run: (§1)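 Antidiuretic assay in rats under ethanol anaesthesia against the USP posterior pituitary reference standard. Standard given 20 min after antagonist, or 10 min for analogues lacking agonism. Each peptide given at a high and a low dose. ED is the dose (nmol/kg) that cuts the response to 2x units of agonist to the response to 1x unit given before antagonist. […] Means ± SE, n assays.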

Rattus norvegicus [2] = assay: Evaluated in vivo for logarithm effective dose (ED); assay type: functional, organism-based
Rattus norvegicus [3] = organism: Rattus norvegicus; assay: Anti-oxytocic activity on isolated rat uterus in absence of Mg2+. pA2 value is negative logarithm of effective dose (ED); assay type: functional; details: read-out: pA2 (converted)
How it was run: (§2)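 Isolated rat uterus, with USP posterior pituitary reference standard as agonist. Antagonism expressed as pA2.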

Rattus norvegicus [4] = organism: Rattus norvegicus; assay: Anti-oxytocic activity on isolated rat uterus in presence of 0.5 mM of Mg2+. pA2 value is negative logarithm of effective dose (ED); assay type: functional; details: read-out: pA2 (converted); how it was run: as §2
Rattus norvegicus [5] = organism: Rattus norvegicus; assay: Anti-oxytocic activity in rat uterus pA2 value is negative logarithm of effective dose (ED); assay type: functional, organism-based; details: read-out: pA2 (converted)
[6] = Ratio of anti-vasopressor ED50 to antiantidiuretic ED50; assay type: functional, Urine
How it was run: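 Ratio of antivasopressor ED to antiantidiuretic ED. Each ED is the dose (nmol/kg) that lowers the response to 2x units of agonist to that of 1x unit before antagonist. Measured in rats: vasopressor assay in phenoxybenzamine-treated, urethane-anaesthetised animals; antidiuretic assay under ethanol anaesthesia.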

Rattus norvegicus [7] = assay: In vivo antidiuretic activity in rat measured as dose that reduced the response seen with 2x units of agonist to equal the response seen with 1x unit of agonist administered before antagonist; assay type: functional, Urine; how it was run: as §1
Rattus norvegicus [8] = organism: Rattus norvegicus; assay: Anti-oxytocic activity in rat uterus and effective dose (ED) was reported.; assay type: functional
How it was run: (§3)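 Rat uterus in situ, with synthetic oxytocin as agonist. ED is the dose (nmol/kg) that lowers the response to 2x units of agonist to that of 1x unit given before antagonist.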

Rattus norvegicus [9] = assay: In vivo anti-vasopressor activity in phenoxybenzamine-treated rats under urethane anesthesia is measured as effective dose; assay type: functional
How it was run: (§4)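 Intravenous vasopressor assay in phenoxybenzamine-treated rats under urethane anaesthesia, agonist USP posterior pituitary reference standard. ED is the dose (nmol/kg) that reduces the response to 2x units of agonist to that of 1x unit given before antagonist. […] Means ± SE, number of assays given.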

Rattus norvegicus [10] = assay: Compound was evaluated in vivo for anti-vasopressor activity in rats and pA2 value is negative logarithm of effective dose (ED); assay type: functional, organism-based; details: read-out: pA2 (converted); how it was run: as §4
Rattus norvegicus [11] = organism: Rattus norvegicus; assay: In vitro anti-oxytocic activity on isolated rat uteri in absence of Mg2+. pA2 value is negative logarithm of effective dose (ED); assay type: functional; details: read-out: pA2 (converted); how it was run: as §2
Rattus norvegicus [12] = assay: Compound was evaluated in vivo for anti-oxytocic activity in rat uterus. pA2 value is negative logarithm of effective dose (ED); assay type: functional, organism-based; details: read-out: pA2 (converted); how it was run: as §3
Rattus norvegicus [13] = assay: Compound was evaluated in vivo for anti-oxytocic activity in rat uteri. pA2 value is negative logarithm of effective dose (ED); assay type: functional, organism-based; details: read-out: pA2 (converted); how it was run: as §3

Row | Compound | Kb (Rattus norvegicus [1]) [nM] | in vivo pA2 effective dose (as concentration) (Rattus norvegicus [2]) [nM] | Kb (Rattus norvegicus [3]) [nM] | Kb (Rattus norvegicus [4]) [nM] | Ratio [6] | ED (Rattus norvegicus [7]) [nmol/kg] | ED (Rattus norvegicus [8]) [nmol/kg] | ED (Rattus norvegicus [9]) [nmol/kg] | further results
1 | CC[C@@H](C)[C@H]1NC(=O)CC2(CCCCC2)SSC[C@@H](C(=O)N2CCC[C@H]2C(=O)N[C@@H](CCCN=C(N)N)C(=O)NCC(N)=O)NC(=O)[C@H](CC(N)=O)NC(=O)[C@H](CCCN)NC(=O)[C@H](Cc2ccccc2)NC1=O | 347 | 174 | 26.9 | 195 |  |  |  |  | 
2 | NC(=O)CNC(=O)[C@H](CCCN=C(N)N)NC(=O)[C@@H]1CCCN1C(=O)[C@@H]1CSSC2(CCCCC2)CC(=O)N[C@H](Cc2ccccc2)C(=O)N[C@@H](Cc2ccccc2)C(=O)N[C@@H](CO)C(=O)N[C@@H](CC(N)=O)C(=O)N1 [listing 1 of 2 here] | 46.8 | 23.4 | 22.9 | 14.8 |  |  |  |  | Kb (Rattus norvegicus [5]): 200 nM
3 | NC(=O)CNC(=O)[C@H](CCCN=C(N)N)NC(=O)[C@@H]1CCCN1C(=O)[C@@H]1CSSC2(CCCCC2)CC(=O)N[C@H](Cc2ccccc2)C(=O)N[C@@H](Cc2ccccc2)C(=O)N[C@@H](CO)C(=O)N[C@@H](CC(N)=O)C(=O)N1 [listing 2 of 2 here] |  |  |  |  | 0.41 | 3.9 | 13 | 1.6 | 
4 | CC[C@@H](C)[C@H]1NC(=O)CC2(CCCCC2)SSC[C@@H](C(=O)N2CCC[C@H]2C(=O)N[C@@H](CCCN=C(N)N)C(=O)NCC(N)=O)NC(=O)[C@H](CC(N)=O)NC(=O)[C@H](C)NC(=O)[C@H](Cc2ccccc2)NC1=O [listing 1 of 2 here] | 17.4 |  | 31.6 | 33.9 |  |  |  |  | Kb (Rattus norvegicus [10]): 933 nM; Kb (Rattus norvegicus [5]): 724 nM
5 | CC[C@@H](C)[C@H]1NC(=O)CC2(CCCCC2)SSC[C@@H](C(=O)N2CCC[C@H]2C(=O)N[C@@H](CCCN=C(N)N)C(=O)NCC(N)=O)NC(=O)[C@H](CC(N)=O)NC(=O)[C@H](C)NC(=O)[C@H](Cc2ccccc2)NC1=O [listing 2 of 2 here] |  |  |  |  | 39 | 1.7 | 57 | 66 | 
6 | CCC[C@@H]1NC(=O)[C@H](Cc2ccccc2)NC(=O)[C@@H]([C@H](C)CC)NC(=O)CC2(CCCCC2)SSC[C@@H](C(=O)N2CCC[C@H]2C(=O)N[C@@H](CCCN=C(N)N)C(=O)NCC(N)=O)NC(=O)[C@H](CC(N)=O)NC1=O [listing 1 of 2 here] | 97.7 | 110 | 14.8 | 15.8 |  |  |  |  | Kb (Rattus norvegicus [5]): 295 nM
7 | CCC[C@@H]1NC(=O)[C@H](Cc2ccccc2)NC(=O)[C@@H]([C@H](C)CC)NC(=O)CC2(CCCCC2)SSC[C@@H](C(=O)N2CCC[C@H]2C(=O)N[C@@H](CCCN=C(N)N)C(=O)NCC(N)=O)NC(=O)[C@H](CC(N)=O)NC1=O [listing 2 of 2 here] |  |  |  |  | 1.2 | 7 | 22 | 8.2 | 
8 | CC[C@@H]1NC(=O)[C@H](Cc2ccccc2)NC(=O)[C@@H]([C@H](C)CC)NC(=O)CC2(CCCCC2)SSC[C@@H](C(=O)N2CCC[C@H]2C(=O)N[C@@H](CCCN=C(N)N)C(=O)NCC(N)=O)NC(=O)[C@H](CC(N)=O)NC1=O [listing 1 of 2 here] | 6.03 |  |  | 93.3 |  |  |  |  | Kb (Rattus norvegicus [10]): 186 nM; Kb (Rattus norvegicus [11]): 32.4 nM; Kb (Rattus norvegicus [5]): 224 nM
9 | CC[C@@H]1NC(=O)[C@H](Cc2ccccc2)NC(=O)[C@@H]([C@H](C)CC)NC(=O)CC2(CCCCC2)SSC[C@@H](C(=O)N2CCC[C@H]2C(=O)N[C@@H](CCCN=C(N)N)C(=O)NCC(N)=O)NC(=O)[C@H](CC(N)=O)NC1=O [listing 2 of 2 here] |  |  |  |  | 29 | 0.41 | 19 | 12 | 
10 | CC[C@@H](C)[C@H]1NC(=O)CC2(CCCCC2)SSC[C@@H](C(=O)N2CCC[C@H]2C(=O)N[C@@H](CCCN=C(N)N)C(=O)NCC(N)=O)NC(=O)[C@H](CC(N)=O)NC(=O)[C@H]([C@@H](C)O)NC(=O)[C@H](Cc2ccccc2)NC1=O [listing 1 of 2 here] | 12.3 | 148 | 7.94 | 20.4 |  |  |  |  | Kb (Rattus norvegicus [12]): 135 nM
11 | CC[C@@H](C)[C@H]1NC(=O)CC2(CCCCC2)SSC[C@@H](C(=O)N2CCC[C@H]2C(=O)N[C@@H](CCCN=C(N)N)C(=O)NCC(N)=O)NC(=O)[C@H](CC(N)=O)NC(=O)[C@H]([C@@H](C)O)NC(=O)[C@H](Cc2ccccc2)NC1=O [listing 2 of 2 here] |  |  |  |  | 12 | 0.88 | 9.5 | 10.5 | 
12 | CC[C@@H](C)[C@H]1NC(=O)CC2(CCCCC2)SSC[C@@H](C(=O)N2CCC[C@H]2C(=O)N[C@@H](CCCN=C(N)N)C(=O)NCC(N)=O)NC(=O)[C@H](CC(N)=O)NC(=O)[C@H](CO)NC(=O)[C@H](Cc2ccccc2)NC1=O | 55 | 617 | 52.5 | 151 |  |  |  |  | 
13 | CC[C@@H](C)[C@H]1NC(=O)CC2(CCCCC2)SSC[C@@H](C(=O)N2CCC[C@H]2C(=O)N[C@@H](CCCN=C(N)N)C(=O)NCC(N)=O)NC(=O)[C@H](CC(N)=O)NC(=O)[C@H]([C@@H](C)CC)NC(=O)[C@H](Cc2ccccc2)NC1=O [listing 1 of 2 here] | 9.12 |  | 33.9 | 15.1 |  |  |  |  | Kb (Rattus norvegicus [10]): 380 nM; Kb (Rattus norvegicus [13]): 126 nM
14 | CC[C@@H](C)[C@H]1NC(=O)CC2(CCCCC2)SSC[C@@H](C(=O)N2CCC[C@H]2C(=O)N[C@@H](CCCN=C(N)N)C(=O)NCC(N)=O)NC(=O)[C@H](CC(N)=O)NC(=O)[C@H]([C@@H](C)CC)NC(=O)[C@H](Cc2ccccc2)NC1=O [listing 2 of 2 here] |  |  |  |  | 39 | 0.67 | 9.4 | 26 | 
15 | CC[C@@H](C)[C@H]1NC(=O)CC2(CCCCC2)SSC[C@@H](C(=O)N2CCC[C@H]2C(=O)N[C@@H](CCCN=C(N)N)C(=O)NCC(N)=O)NC(=O)[C@H](CC(N)=O)NC(=O)[C@H](CC(C)C)NC(=O)[C@H](Cc2ccccc2)NC1=O | 158 | 178 | 14.5 | 26.9 |  |  |  |  | 
16 | NCCC[C@@H]1NC(=O)[C@H](Cc2ccccc2)NC(=O)[C@@H](Cc2ccccc2)NC(=O)CC2(CCCCC2)SSC[C@@H](C(=O)N2CCC[C@H]2C(=O)N[C@@H](CCCN=C(N)N)C(=O)NCC(N)=O)NC(=O)[C@H](CC(N)=O)NC1=O ([dF]F[Orn]NCPRG-NH2; linker N-5 via X1) | 316 | 26.9 | 18.6 | 20 |  |  |  |  | 
